A value given as a limit tells only on which side of the number the result lay.

A short description of series [1]: Inhibition of Hepatitis C virus genotype 1b HC-J4 recombinant N-terminal histidine tagged truncated NS5B polymerase lacking C-terminal 21 amino acids assessed as standard-primer dependent elongation reaction using poly rA/U12 as template after 1 hr by liquid scintillation counting analysis. Details: species or system Hepatitis C virus isolate HC-J4. The essentials: (§1)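 Construct is His-tagged HC-J4 NS5B CΔ21, Ni-NTA purified. Poly rA/U12 primer-dependent elongation run 1 h at 30 °C, then stopped with chilled 5% TCA/0.5 mM pyrophosphate. Products collected on GF-B filters and counted by scintillation. Activity expressed relative to DMSO control. Screen at 25 μM. IC50 from 8–12 concentrations in duplicate, two independent experiments, by nonlinear regression.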

Series [2] can be described thus: Cytostatic activity against human Huh5-2 cells assessed as cell viability after 72 hrs by MTS assay. The format is cell-based. The following applies: huh-5-2, 72 h. The gist of the method:
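Huh 5-2 cells carry genotype 1b I389luc-ubineo/NS3-3'/5.1 replicon, maintained with 2% Geneticin. Seeded at 6 500 cells/well in Geneticin-free assay medium, overnight. Four-step 1:5 dilution screen or eight-step 1:2 series, 72 h at 37 °C. 5% MTS for 1.5 h, absorbance at 498 nm as % of untreated. CC50 from dose-response, mean of ≥3 independent experiments.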
In general terms: Tetrazolium dyes change colour on reduction, which living cells bring about.

Series [3] can be described thus: Selectivity index, ratio of CC50 for human Huh5-2 cells to EC50 for Hepatitis C virus genotype 1b I389luc-ubi-neo/NS3-3'/5.1 replicon in Huh 5-2 cells. The following applies: read-out: Ratio CC50/EC50. The class given is toxicity, cell-based. The gist of the method: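 Huh 5-2 replicon cells seeded at 6,500/well, overnight at 37 °C; compound dilution series (four-step 1:5 screen, eight-step 1:2 dose-response), 72 h. Antiviral: luciferase luminescence versus untreated controls. Parallel anti-metabolic: 5% MTS 1.5 h, absorbance 498 nm. EC50, CC50 from dose-response curves, means of at least three independent experiments; SI = CC50/EC50.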
Background: A replicon is a self-replicating genome or part of one, used to study replication in cells.

Series [4] concerns Hepatitis C virus. Briefly: Antiviral activity against Hepatitis C virus genotype 1b I389luc-ubi-neo/NS3-3'/5.1 replicon in Huh 5-2 cells assessed as inhibition of replicon replication after 72 hrs by replicon system assay. The class given is functional, organism-based, Hepacivirus hominis. The following applies: Huh-5-2, 72 h. The essentials:
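Huh 5-2 replicon cells seeded at 6 500 cells/well one day before compound in DMEM with 10% FCS, 1% non-essential amino acids, 1% penicillin/streptomycin, no Geneticin. Four-step 1-to-5 or eight-step 1-to-2 dilutions, 72 h at 37 °C, 5% CO₂. Luciferase luminescence read after lysis, as % of untreated controls. EC50/EC90 from dose-response curves, means of at least three independent experiments.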

Series [5] has as its system Hepatitis C virus isolate HC-J4. Briefly: Inhibition of Hepatitis C virus genotype 1b HC-J4 recombinant N-terminal histidine tagged truncated NS5B polymerase lacking C-terminal 21 amino acids assessed as standard-primer dependent elongation reaction using poly rA/U12 as template at 25 uM after 1 hr by liquid scintillation counting analysis. The essentials:
as §1

Series [6] in a line: Binding affinity to Hepatitis C virus truncated NS5B polymerase lacking C-terminal 21 amino acids after 5 mins by fluorescence quenching assay. More on the design: species or system Hepacivirus hominis. The gist of the method:
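NS5B CΔ21 at 1 μM final in 50 mM Tris-HCl pH 7.8, 50 mM NaCl, 10% glycerol, 10% DMSO, 0.5 mM MnCl2. Serially diluted compound or DMSO, 5 min at room temperature. Intrinsic fluorescence excitation 280 nm, emission 330 nm; buffer-plus-compound background subtracted. KD fitted to ΔF/ΔFmax = [compound]total/(KD + [compound]total).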

Series [7] in a line: Binding affinity to Hepatitis C virus isolate Con1 C-terminal hexahistidine fusion-tagged NS5B polymerase ectodomain by surface plasmon resonance assay. The essentials:
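Con1 NS5B ectodomain (C-terminal His6) amine-coupled to CM5 chip at 4–5 kRU from 10 mM MES pH 6.0. Running buffer TBS-P (20 mM Tris pH 7.4, 130 mM NaCl, 0.05% Tween20, 5% DMSO). Compound injected 60 s at 30 μL/min, two-fold series 6–200 μM. Reference/blank subtraction, solvent correction; KD from global 1:1 Langmuir fit.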
For orientation: In SPR one partner is held on a chip, and binding of the other changes the refractive index at the surface.

Series [8] is described as follows: Cytotoxicity against human Huh-9-13 cells assessed as alteration in cell morphology by microscopic analysis. The format is cell-based.
Series [9] in a line: Cytostatic activity against human Huh-9-13 cells assessed as cell viability after 72 hrs by MTS assay. The format is cell-based. The essentials:
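Huh 9–13 subgenomic replicon cells seeded at 6 500 cells/well in DMEM with 10% FCS, 1% non-essential amino acids, 1% penicillin/streptomycin, then incubated overnight. Compound dilution series given, 72 h at 37 °C, 5% CO₂. Medium replaced with 5% MTS in phenol red-free medium for 1.5 h. Absorbance read at 498 nm as % of untreated. CC50 taken from dose-response, mean of ≥3 independent experiments.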

The test system of series [10] is Hepatitis C virus. Put plainly: Antiviral activity against Hepatitis C virus genotype 1b I389luc-ubi-neo/NS3-3'/5.1 replicon in Huh 9-13 cells assessed as reduction in replicon RNA level after 72 hrs by RT-PCR analysis. The format is functional, organism-based, Hepacivirus hominis.
Series [11] in a line: Selectivity index, ratio of CC50 for human Huh-9-13 cells to EC50 for Hepatitis C virus genotype 1b I389luc-ubi-neo/NS3-3'/5.1 replicon in Huh-9-13 cells. The format is toxicity, cell-based. Particulars: read-out: Ratio CC50/EC50. The gist of the method: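 Huh 9-13 replicon cells, setup and 72 h compound exposure as for Huh 5-2; CC50 by MTS in parallel. Antiviral readout: replicon RNA by one-step RT-qPCR of cell-to-cDNA lysates (300 nM each primer, 60 nM probe; 40 cycles), expressed as percentage of untreated controls to give EC50; SI = CC50/EC50.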

The term IC50 denotes the concentration that gives 50% inhibition. A word on the CC50: it is the concentration at which the toxic effect on the cells reaches its halfway point. As usually defined, the EC50 is the concentration at which the effect is half-maximal. Take `CCOC(=O)c1cn(Cc2ccc(Cl)cc2)c2cc(N3CCN(c4ccccn4)CC3)c(N)cc2c1=O`: the IC50 in [1] was found to be 3.06 µM. The 50% cytotoxic concentration (CC50) in [2] was > 193 µM. Besides, the selectivity ratio in series [3] is > 6.2. Also, the EC50 with Hepatitis C virus [4] turned out to be 31.3 µM.

A word on the inhibition: it is the share of the control response that was lost under treatment. In general, EC90 refers to the point of the concentration-response curve where the effect stands at 90%. For `Cc1ccc(COC(=O)c2cn(Cc3ccc(C(F)(F)F)cc3F)c3cc(Cl)c(N)cc3c2=O)cc1`, in series [1], the IC50 was found to be 0.154 µM. Further, in [5], the inhibition is > 50%. In addition, the half-maximal cytotoxic concentration (CC50) in series [2] is > 192 µM. In the series with Hepatitis C virus [4], the concentration for a half-maximal effect (EC50) stood at 72.3 µM and the 90% effect concentration (EC90) was > 192 µM.

For `Nc1cc2c(=O)c(C(=O)OCc3ccc(Cl)cc3)cn(Cc3ccc(Cl)cc3)c2cc1N1CCN(c2cccc(C(F)(F)F)c2)CC1`, in series [1], the half-inhibitory concentration (IC50) amounted to 6.13 µM. In addition, the inhibition in series [5] was > 50%. The half-maximal cytotoxic concentration (CC50) in series [2] was > 147 µM. Further, in the series on Hepatitis C virus [4], the EC50 turned out to be 23.8 µM and the EC90 is 94.6 µM.

In general, Kd refers to the constant that tells how readily two partners part at equilibrium. As to `CN1CCN(c2cc3c(cc2N)c(=O)c(C(=O)OCc2ccc(Cl)cc2)cn3Cc2ccc(Cl)cc2)CC1`, the IC50 in series [1] was determined as 0.04 µM. Further, the Kd in [6] was 1.2 µM; in series [7] it was 14 µM. Further, the inhibition in [5] is > 50%. In [2], the 50% cytotoxic concentration (CC50) was 2.8 µM. Besides, the selectivity ratio in series [3] came out at 1.2. Also, the concentration for a half-maximal effect (EC50) with Hepatitis C virus [4] came to 2.7 µM.

For the compound `Nc1cc2c(=O)c(C(=O)OCc3ccc(Cl)cc3)cn(Cc3ccc(Cl)cc3)c2cc1N1CCN(c2ccccn2)CC1`, the IC50 in series [1] came to 0.069 µM. Besides, in series [8], the Activity entry was “Toxic”. The CC50 in [9] was > 163 µM; in series [2] it was > 244 µM. Besides, the results for the EC50 with Hepatitis C virus [10] and with Hepatitis C virus [4] were 3.03 µM and 2.2 µM, respectively. In addition, the figures for the selectivity ratio in series [11] and in [3] were > 54 and > 111, respectively. Moreover, the inhibition in series [5] is > 50%. In addition, in the series on Hepatitis C virus [4], the concentration for an effect of 90% (EC90) came to 13.5 µM.

With `Nc1cc2c(=O)c(C(=O)O)cn(Cc3ccc(Cl)cc3)c2cc1N1CCN(c2ccccn2)CC1`, in series [1], the IC50 turned out to be 23.7 µM. In addition, in [2], the 50% cytotoxic concentration (CC50) is > 204 µM. Further, in the series on Hepatitis C virus [4], the concentration for a half-maximal effect (EC50) was 7.3 µM.

In the case of `Nc1cc2c(=O)c(C(=O)OCc3ccc(Cl)cc3)cn(Cc3ccc(Cl)cc3)c2cc1N1CCNCC1`, the half-inhibitory concentration (IC50) in series [1] came out at 0.067 µM. Moreover, the inhibition in series [5] is > 50%. In addition, in series [2], the 50% cytotoxic concentration (CC50) was determined as 3.7 µM. In series [3], the selectivity ratio was 2.3. The concentration for a half-maximal effect (EC50) with Hepatitis C virus [4] turned out to be 1.7 µM.

Regarding `Nc1cc2c(=O)c(C(=O)OCc3ccc(Cl)cc3)cn(Cc3ccc(Cl)cc3)c2cc1Cl`, in series [2], the CC50 was > 200 µM. For the same compound, in the series on Hepatitis C virus [4], the concentration for a half-maximal effect (EC50) is > 200 µM and the EC90 is > 200 µM.

For the compound `Cc1ccccc1COC(=O)c1cn(Cc2ccc(C(F)(F)F)cc2F)c2cc(Cl)c(N)cc2c1=O`, the half-inhibitory concentration (IC50) in [1] is 1.41 µM. Besides, the inhibition in series [5] was > 50%. Also, the CC50 in [2] was found to be 10.5 µM. In [3], the selectivity ratio was determined as 6.8. For the same compound, the concentration giving a half-maximal response (EC50) in the series with Hepatitis C virus [4] stood at 1.5 µM.

`COc1cc2c(=O)c(C(=O)OCc3ccc(C)cc3)cn(Cc3ccc(C(F)(F)F)cc3F)c2cc1OC`: the concentration for half-maximal inhibition (IC50) in series [1] is 0.211 µM. For the same compound, the cytotoxic concentration (CC50) in series [2] is 42.3 µM. Moreover, the selectivity ratio in [3] is 21. Moreover, in the series on Hepatitis C virus [4], the EC50 was 2.02 µM and the EC90 amounted to 4.7 µM.

Consider `Nc1cc2c(=O)c(C(=O)OCc3ccc(Cl)cc3)cn(Cc3ccc(Cl)cc3)c2cc1N1CCN(c2nc3ccccc3s2)CC1`, for which the IC50 in series [1] is 0.138 µM. The inhibition in [5] is > 50%. Moreover, in series [2], the CC50 was > 169 µM. Moreover, the EC50 with Hepatitis C virus [4] was found to be 8.6 µM.
